Measurements of several laboratories.
Each line is one published result; the experiments were not run side by side.
BTK: Tyrosine-protein kinase BTK (BTK, Homo sapiens, UniProt Q06187)

The inhibition of `COc1cc2nccc(Oc3ccc(NC(=O)c4c5n(n(-c6ccc(F)cc6)c4=O)CCCC5)cc3)c2cc1OC` is reported as -7% (BTK; enzyme activity; inhibitor; 0.1 µM).
With `CN(C)C1CCN(CC#Cc2nn(C3CCCC3)c3nc(NCc4ccccc4)ncc23)C1` (stereo not shown) the inhibition was 22% (BTK; enzyme activity; inhibitor; FRET; 10 µM).
For `CCN(CC)CCNC(=O)c1c(C)[nH]c(/C=C2\C(=O)Nc3ccc(F)cc32)c1C`, the inhibition was 91.3% (BTK; binding; competition with immobilised ligand; 0.1 µM).
The inhibition of `CC/C(=N\NC(=O)NCc1cccc(O)c1)c1ccc(O)c(C)c1O` is reported as -1.8% (Tyrosine-protein kinase BTK (BTK, Homo sapiens, UniProt Q06187, C481S); enzyme activity; inhibitor; 0.1 µM).
`COc1ccc(F)cc1C(=O)NCc1ccc(-c2nn([C@@H](C)C(F)(F)F)c(N)c2C(N)=O)cc1` has an inhibition of 97% (BTK; enzyme activity; inhibitor; radiometric; 0.1 µM).
With `CN(c1ncccc1CNc1nc(Nc2ccc3c(c2)CC(=O)N3)ncc1C(F)(F)F)S(C)(=O)=O` the inhibition was 65% (BTK; enzyme activity; inhibitor; 1 µM).
With `COc1cc2ncnc(Nc3ccc(Oc4ccccc4)c(C)c3C)c2cc1OC` the inhibition was 33% (BTK; enzyme activity; inhibitor; 1 µM).
The inhibition of `CCN(CC)CCNC(=O)c1c(C)[nH]c(/C=C2\C(=O)Nc3ccc(F)cc32)c1C` is reported as 85% (BTK; enzyme activity; inhibitor; 10 µM).
`CS(=O)(=O)Nc1cccc(-c2csc(NC(=O)CSc3nc4nccnc4c(=O)n3CCc3ccccc3)n2)c1` gave an inhibition of 3% (BTK; enzyme activity; inhibitor; 10 µM).
`Cc1ccc(Nc2nccc(N(C)c3ccc4c(C)n(C)nc4c3)n2)cc1S(N)(=O)=O` has an inhibition of 72% (BTK; enzyme activity; inhibitor; 10 µM).
`CCCS(=O)(=O)Nc1ccc(F)c(C(=O)c2c[nH]c3ncc(-c4ccc(Cl)cc4)cc23)c1F` gave an inhibition of less than 10% (BTK; enzyme activity; inhibitor; 1 µM).
`CNC(=O)c1cc(Oc2ccc(NC(=O)Nc3ccc(Cl)c(C(F)(F)F)c3)cc2)ccn1` gave an inhibition of 1% (BTK; enzyme activity; inhibitor; 0.3 µM).
The inhibition of `CNCc1ccc(-c2cc(-c3nc(-c4ccc(S(=O)(=O)C(C)C)cc4)cnc3N)on2)cc1` is reported as 4% (BTK; enzyme activity; inhibitor; 0.4 µM).
